PHOSPHO1 inh: inhibitors of human PHOSPHO1 phosphatase | recombinant PHOSPHO1, absorbance phosphatase assay | hit rate 1.1% among 290,000 | inhibition, % at 13.3 µM; in the data active = inhibition above about 60%
Target sequence (Q8TCT1 whole entry, looked up): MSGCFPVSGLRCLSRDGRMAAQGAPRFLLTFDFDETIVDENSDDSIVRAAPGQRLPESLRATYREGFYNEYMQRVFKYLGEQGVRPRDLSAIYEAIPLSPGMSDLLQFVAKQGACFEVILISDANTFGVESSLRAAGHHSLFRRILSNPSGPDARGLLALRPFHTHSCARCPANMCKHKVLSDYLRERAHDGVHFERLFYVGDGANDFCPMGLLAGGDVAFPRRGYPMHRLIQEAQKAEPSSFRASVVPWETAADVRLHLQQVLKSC
MrgX1 ag: human MrgX1 receptor agonism, primary screen; Q96LB2; MrgX1-HEK293 cells, Fluo-4 calcium fluorescence, agonist mode; active compounds read high; B-score at 10 µM; hit rate 0.44% among 310,000; AID 588627;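 active = calcium response B-score plate-corrected fluorescence ratio at least 3 library SD, with starting fluorescence B-score inside 5 SD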
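Material: MrgX1-expressing HEK293 cells; input: 15,000 cells per well; doses: test compound given as first of three sequential additions; schedule: overnight plating before 1 h dye loading; technique: Fluo-4 NW calcium-flux fluorescence, kinetic read; evaluation: baseline-normalised fluorescence change ratio, B-scored; control set: plate-wise positive and negative controls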
MrgX1 antagonist: antagonists of human MrgX1 receptor; Q96LB2; MRGX1-HEK293 calcium flux, Fluo-4, BAM8-22 antagonism; active compounds read low; B-score at 10 µM; hit rate 1.3% among 310,000; AID 588676;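 active = calcium-response B-score plate-corrected more than 3 library SD below zero, starting fluorescence within 5 deviations, no agonist response on first addition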;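 also: peak minus trough fluorescence over baseline after final BAM8-22 challenge near maximal dose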
RGS4 block: inhibitors of human RGS4 | P49798 | HEK293 M3R/RGS4 inducible, Fluo-4 calcium flux; active compounds read high; triggered by carbachol at its EC20 | B-score at 10 µM | hit rate 0.45% among 310,000 | AID 463165;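 active = B-score, a plate-corrected calcium signal, over three deviations above library mean, with baseline fluorescence within five deviations of library mean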;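 also: RGS4 expression induced by doxycycline in cells with stable M3 receptor; B-score is computed from the integrated fluorescence ratio over baseline after carbachol; higher B-score means a larger calcium signal and so more RGS4 inhibition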
Target sequence (P49798 whole entry, looked up): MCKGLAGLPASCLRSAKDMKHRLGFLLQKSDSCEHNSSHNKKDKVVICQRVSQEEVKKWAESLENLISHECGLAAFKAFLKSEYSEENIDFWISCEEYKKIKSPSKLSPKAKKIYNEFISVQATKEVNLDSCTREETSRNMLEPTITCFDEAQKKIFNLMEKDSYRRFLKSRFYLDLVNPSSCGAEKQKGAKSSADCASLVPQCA
MrgX1 allo act: human MrgX1 positive allosteric modulation, primary screen; Q96LB2; MrgX1-HEK293, Fluo-4 calcium flux, FDSS; active compounds read high; hit rate 0.63% among 310,000; B-score at 10 µM;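 active = plate-corrected calcium response at least 3 library SD above typical, normal starting fluorescence, not activating the receptor alone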;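 also: compound read alongside a low EC10 to EC30 dose of BAM8-22 agonist; peak minus trough fluorescence over baseline measured at the second addition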
RGS4 pot: RGS4 potentiation or activation; HEK293 M3R/inducible RGS4, carbachol calcium flux Fluo4; active compounds read low; B-score at 10 µM; hit rate 0.92% among 310,000; AID 463111;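 active = B-score of the integrated calcium signal more than 4 SD below the library mean, with starting fluorescence not abnormally high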;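 also: negative B-score means reduced calcium response which marks RGS4 activation or potentiation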
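Assay system: HEK293 FlpIn-TREx cells, stable M3R, doxycycline-inducible RGS4 / Probe or stimulus: carbachol, ECmax concentration / Times: overnight RGS4 induction, 30 min dye load 37 °C, 20 min compound RT / Signal: kinetic calcium fluorescence imaging with Fluo4-AM dye, 2 µM / Measure: Agonist-evoked peak-minus-minimum fluorescence over baseline, integrated ratio, B score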
Hits are given with their value; 0 = inactive; - = not tested or not shown. An excerpt weighted towards active compounds, which were near 4.5% of everything screened.

SMILES | PHOSPHO1 inh | MrgX1 ag | MrgX1 antagonist | RGS4 block | MrgX1 allo act | RGS4 pot
Cc1ccsc1CN(C)Cc1nc(C2CC2)no1 | 0 | 0 | 0 | 0 | 0 | 0
COc1ccc(C(C)NC(=O)c2ccc([N+](=O)[O-])cc2)cc1OC (stereo not drawn) | 0 | 0 | -5.45 | 0 | 0 | 0
CC(C)N(C(=O)CSc1nc2ccccc2c(=O)[nH]1)C(C)C | 0 | 0 | 0 | 0 | 0 | 0
Cc1c(Cl)c([N+](=O)[O-])nn1CCCC(=O)Nc1c(C)n(C)n(-c2ccccc2)c1=O | 0 | 0 | 0 | 0 | 0 | -7.33
S=C1N(c2ccccc2)C(c2ccc(Cl)cc2)N2CCCN12 (stereo not drawn) | 0 | 0 | 0 | 0 | 0 | -7.2
O=C(CCSc1ccc(Cl)cc1)NC1CCCC1 | 0 | 0 | 0 | 0 | 0 | 0
Cc1ccsc1/C=N/n1c(-c2ccco2)n[nH]c1=S | 62 | 0 | 0 | 0 | 0 | 0
O=C(CCCSc1ccccc1)Nc1nc(-c2ccco2)c(-c2ccco2)s1 | 0 | 0 | 0 | 0 | 0 | 0
C=CCc1cc(/C=C2/NC(=O)NC2=O)cc(OCC)c1O | 0 | 0 | 0 | 0 | 0 | 0
COCCCNCCOc1ccc(C(C)(C)c2ccccc2)cc1 | 0 | 0 | 0 | 0 | 0 | -7.8
CN(C)C1(CNC(=O)C2CCN(S(=O)(=O)c3cccc(C(F)(F)F)c3)CC2)CCCCC1 | 0 | 0 | 0 | 0 | 0 | 0
CC(=O)Nc1ccc(OCCOc2ccc(/C=C3\C(=N)N4N=C(C)SC4=NC3=O)cc2)cc1 | 0 | 0 | 0 | 0 | 9.5 | 0
CCOc1ccc(OCC(=O)N(CCC2=CCCCC2)c2c(N)n(Cc3ccccc3)c(=O)[nH]c2=O)cc1 | - | 0 | 0 | 0 | 0 | 0
O=C(O)CCC(=O)c1ccc2c(c1)OCCO2 | 0 | 0 | 0 | 0 | 0 | 0
O=C(CSc1nc2ccccc2c(=O)[nH]1)N1CCOCC1 | 0 | 0 | 0 | 0 | 0 | 0
O=C(O)C1CCN(c2nc(-c3ccccc3)nc3c2oc2ccccc23)CC1 | 0 | 0 | 0 | 0 | 0 | 0
CCSc1nnc(NC(=O)CCc2ccc(OC)cc2)s1 | 0 | 0 | 0 | 0 | 0 | 0
COCCN1CCN(C(=O)c2ccc3nc(Cc4ccc(OC)c(OC)c4)oc3c2)CC1 | 0 | 0 | -5.9 | 0 | 0 | 0
CC(C)(C)C(=O)/C=c1\[nH]c(=O)/c(=C\c2ccc(F)cc2)s1 | 0 | 0 | 0 | 0 | 0 | 0
Cn1ncc([N+](=O)[O-])c1C(=O)N/N=C/c1cccc([N+](=O)[O-])c1 | 0 | 0 | -5.36 | 0 | 0 | 0
COCCCNC(=O)c1cccn2c(=O)c3cc4ccccc4cc3nc12 | 94.9 | 0 | -8.48 | 0 | 0 | 0
Oc1ccccc1-c1n[nH]c(=S)n1Cc1ccco1 | 94.5 | 0 | 0 | 0 | 0 | 0
Cc1cc(C2=NNC(=NCCc3ccccc3)SC2)c(C)n1CC1CCCO1 (stereo not drawn) | 0 | 45 | 0 | 0 | 0 | 0
COc1cc(/C=C/C(=O)c2c(O)cc(C)oc2=O)cc(OC)c1O | 79.9 | 0 | 0 | 0 | 0 | 0
COc1ccc(/C=C(\CC(=O)O)c2nc3ccccc3s2)cc1O | 0 | 0 | 0 | 0 | 0 | 0
SMILES | PHOSPHO1 inh | MrgX1 ag | MrgX1 antagonist | RGS4 block | MrgX1 allo act | RGS4 pot
c1ccc2[nH]c(SN3CCOCC3)nc2c1 | 102.2 | - | - | - | - | -
COc1ccccc1-c1cn[nH]c1-c1ccc(OCC(=O)NN)cc1O | - | 0 | 0 | 0 | 0 | 0
CC12CCC(C/C1=N\OC(=O)c1ccc(F)cc1)C2(C)C (stereo not drawn) | 0 | 0 | 0 | 0 | 8.4 | 0
CCN1CCN(c2nc(C)nc3c2sc(=S)n3C)CC1 | 60 | - | - | - | - | -
O=C(Nc1ccc2nc(-c3ccco3)c(-c3ccco3)nc2c1)N1CCN(c2ccccn2)CC1 | 98 | 0 | 0 | 0 | 0 | 0
N#C/C(=C/c1ccccc1)C(=O)NCc1ccccc1 | 64.3 | 0 | 0 | 0 | 0 | 0
C=C(CC1([C@@H](NP(=O)(c2ccccc2)c2ccccc2)[C@H]2C[C@@H]2CCCC)CC1)c1ccccc1 | 0 | 0 | -4.8 | 0 | 0 | 0
N=C1S/C(=C\c2ccco2)C(=O)N1c1ccc2c(c1)OCO2 | 0 | 0 | 0 | 0 | 0 | 0
O=C(NNC(=O)C1CC2CCC1C2)c1sc2ccccc2c1Cl (stereo not drawn) | 0 | 0 | 0 | 0 | 6.9 | 0
COc1ccccc1Nc1ncc(-c2cccs2)s1 | 82 | 0 | 0 | 0 | 0 | 0

Screens: PubChem, several laboratories
